Source: publication PMC3048920 (Clinical cancer research : an official journal of the …, 2011)

Legend:
[1] = system: patients with advanced solid malignancies; test: Phase I dose escalation: dose-limiting toxicities and maximum tolerated dose; type: in vivo; conditions: for Even ts, n/N: DLT events, cycle 1
[2] = system: patients with advanced solid malignancies; test: Treatment-related adverse events and laboratory abnormalities; type: in vivo
[3] = system: Ki67 and pERK1/2 (pMAPK) in skin biopsies; test: Skin biopsy pharmacodynamic biomarkers by immunohistochemistry; type: in vivo, human; conditions: with increased dose, Cmax, AUCtau and Ctrough; baseline vs cycle 1 day 14; P < 0.05
[4] = system: advanced malignant solid tumors; test: Tumor response; type: in vivo, human
[5] = system: NSCLC; test: Tumor response in NSCLC patients, correlated with tumor genotype; type: in vivo, human
Method in brief: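 NSCLC patients treated with oral once-daily test compound had tumors assessed by RECIST v1.0 at baseline, every two cycles and at end of treatment. Response was related to genotype. Archived tumor, or a fresh baseline biopsy where feasible, was tested for EGFR and KRAS mutations and EGFR/HER2 copy number by site laboratories, Pfizer or Genzyme.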

[6] = human, in vivo
[7] = Schedule A (n = 111), treatment-related, all cycles
[8] = Schedule B (n = 10), treatment-related, all cycles
[9] = EGFR Exon 19 deletion, 17 patients
[10] = EGFR Exon 19 deletion/T790M, 4 patients
[11] = EGFR Exon 20 insertion, 6 patients (one not evaluable)
[12] = EGFR mutation unknown, 12 patients (one not evaluable)
[13] = EGFR wild type, 12 patients (one not evaluable)

COc1cc2ncnc(Nc3ccc(F)c(Cl)c3)c2cc1NC(=O)/C=C/CN1CCCCC1 [PF299804]
total number of DLTs, share of treated patients ([1]; 45 mg including loading-dose cohort, four of 71 treated patients): 6%
total number of DLTs, share of treated patients ([1]; 45 mg, two of 52 treated patients): 4%
Even ts, n/N ([1]; Schedule A, 0.5 mg/day): 0/3
Even ts, n/N ([1]; Schedule A, 1 mg/day): 0/3
Even ts, n/N ([1]; Schedule A, 2 mg/day): 0/3
Even ts, n/N ([1]; Schedule A, 4 mg/day): 0/5
Even ts, n/N ([1]; Schedule A, 8 mg/day): 0/3
Even ts, n/N ([1]; Schedule A, 16 mg/day): 0/4
Even ts, n/N ([1]; Schedule A, 30 mg/day): 1/13
Even ts, n/N ([1]; Schedule A, 45 mg/day (loading dose)): 2/19
Even ts, n/N ([1]; Schedule A, 45 mg/day): 2/52
Even ts, n/N ([1]; Schedule A, 60 mg/day): 3/6
Even ts, n/N ([1]; Schedule B, 60 mg/day): 1/10
maximum tolerated dose (MTD) ([1]; continuous once-daily dosing): 45 mg/day
Anorexia, Grade 1, n (%) [2, 7]: 12 (10.8) n (%)
Anorexia, Grade 2, n (%) [2, 7]: 9 (8.1) n (%)
Anorexia, Grade 3, n (%) [2, 7]: 2 (1.8) n (%)
Anorexia, Total, n (%) [2, 7]: 23 (20.7) n (%)
Dermatitis acneiform, Grade 1, n (%) [2, 7]: 11 (9.9) n (%)
Dermatitis acneiform, Grade 2, n (%) [2, 7]: 3 (2.7) n (%)
Dermatitis acneiform, Grade 3, n (%) [2, 7]: 6 (5.4) n (%)
Dermatitis acneiform, Total, n (%) [2, 7]: 20 (18.0) n (%)
Diarrhea, Grade 1, n (%) [2, 7]: 43 (38.7) n (%)
Diarrhea, Grade 2, n (%) [2, 7]: 20 (18.0) n (%)
Diarrhea, Grade 3, n (%) [2, 7]: 11 (9.9) n (%)
Diarrhea, Total, n (%) [2, 7]: 74 (66.7) n (%)
Dry skin, Grade 1, n (%) [2, 7]: 29 (26.1) n (%)
Dry skin, Grade 2, n (%) [2, 7]: 1 (0.9) n (%)
Dry skin, Grade 3, n (%) [2, 7]: 0 n (%)
Dry skin, Total, n (%) [2, 7]: 30 (27.0) n (%)
Fatigue, Grade 1, n (%) [2, 7]: 20 (18.0) n (%)
Fatigue, Grade 2, n (%) [2, 7]: 15 (13.5) n (%)
Fatigue, Grade 3, n (%) [2, 7]: 3 (2.7) n (%)
Fatigue, Total, n (%) [2, 7]: 38 (34.2) n (%)
Nausea, Grade 1, n (%) [2, 7]: 28 (25.2) n (%)
Nausea, Grade 2, n (%) [2, 7]: 7 (6.3) n (%)
Nausea, Grade 3, n (%) [2, 7]: 1 (0.9) n (%)
Nausea, Total, n (%) [2, 7]: 36 (32.4) n (%)
Rash, Grade 1, n (%) [2, 7]: 30 (27.0) n (%)
Rash, Grade 2, n (%) [2, 7]: 16 (14.4) n (%)
Rash, Grade 3, n (%) [2, 7]: 4 (3.6) n (%)
Rash, Total, n (%) [2, 7]: 50 (45.0) n (%)
Stomatitis, Grade 1, n (%) [2, 7]: 17 (15.3) n (%)
Stomatitis, Grade 2, n (%) [2, 7]: 9 (8.1) n (%)
Stomatitis, Grade 3, n (%) [2, 7]: 4 (3.6) n (%)
Stomatitis, Total, n (%) [2, 7]: 30 (27.0) n (%)
Vomiting, Grade 1, n (%) [2, 7]: 14 (12.6) n (%)
Vomiting, Grade 2, n (%) [2, 7]: 3 (2.7) n (%)
Vomiting, Grade 3, n (%) [2, 7]: 1 (0.9) n (%)
Vomiting, Total, n (%) [2, 7]: 18 (16.2) n (%)
Alopecia, Grade 1, n (%) [2, 8]: 2 (20.0) n (%)
Alopecia, Grade 2, n (%) [2, 8]: 0 n (%)
Alopecia, Grade 3, n (%) [2, 8]: 0 n (%)
Alopecia, Total, n (%) [2, 8]: 2 (20.0) n (%)
Anorexia, Grade 1, n (%) [2, 8]: 0 n (%)
Anorexia, Grade 2, n (%) [2, 8]: 3 (30.0) n (%)
Anorexia, Grade 3, n (%) [2, 8]: 0 n (%)
Anorexia, Total, n (%) [2, 8]: 3 (30.0) n (%)
Dermatitis acneiform, Grade 1, n (%) [2, 8]: 0 n (%)
Dermatitis acneiform, Grade 2, n (%) [2, 8]: 3 (30.0) n (%)
Dermatitis acneiform, Grade 3, n (%) [2, 8]: 0 n (%)
Dermatitis acneiform, Total, n (%) [2, 8]: 3 (30.0) n (%)
Diarrhea, Grade 1, n (%) [2, 8]: 2 (20.0) n (%)
Diarrhea, Grade 2, n (%) [2, 8]: 5 (50.0) n (%)
Diarrhea, Grade 3, n (%) [2, 8]: 2 (20.0) n (%)
Diarrhea, Total, n (%) [2, 8]: 9 (90.0) n (%)
Dry eye, Grade 1, n (%) [2, 8]: 1 (10.0) n (%)
Dry eye, Grade 2, n (%) [2, 8]: 2 (20.0) n (%)
Dry eye, Grade 3, n (%) [2, 8]: 0 n (%)
Dry eye, Total, n (%) [2, 8]: 3 (30.0) n (%)
Dry skin, Grade 1, n (%) [2, 8]: 1 (10.0) n (%)
Dry skin, Grade 2, n (%) [2, 8]: 2 (20.0) n (%)
Dry skin, Grade 3, n (%) [2, 8]: 0 n (%)
Dry skin, Total, n (%) [2, 8]: 3 (30.0) n (%)
Eye pain, Grade 1, n (%) [2, 8]: 2 (20.0) n (%)
Eye pain, Grade 2, n (%) [2, 8]: 0 n (%)
Eye pain, Grade 3, n (%) [2, 8]: 0 n (%)
Eye pain, Total, n (%) [2, 8]: 2 (20.0) n (%)
Fatigue, Grade 1, n (%) [2, 8]: 0 n (%)
Fatigue, Grade 2, n (%) [2, 8]: 3 (30.0) n (%)
Fatigue, Grade 3, n (%) [2, 8]: 1 (10.0) n (%)
Fatigue, Total, n (%) [2, 8]: 4 (40.0) n (%)
Nausea, Grade 1, n (%) [2, 8]: 1 (10.0) n (%)
Nausea, Grade 2, n (%) [2, 8]: 2 (20.0) n (%)
Nausea, Grade 3, n (%) [2, 8]: 1 (10.0) n (%)
Nausea, Total, n (%) [2, 8]: 4 (40.0) n (%)
Pruritus, Grade 1, n (%) [2, 8]: 2 (20.0) n (%)
Pruritus, Grade 2, n (%) [2, 8]: 0 n (%)
Pruritus, Grade 3, n (%) [2, 8]: 0 n (%)
Pruritus, Total, n (%) [2, 8]: 2 (20.0) n (%)
Rash, Grade 1, n (%) [2, 8]: 4 (40.0) n (%)
Rash, Grade 2, n (%) [2, 8]: 2 (20.0) n (%)
Rash, Grade 3, n (%) [2, 8]: 0 n (%)
Rash, Total, n (%) [2, 8]: 6 (60.0) n (%)
Skin exfoliation, Grade 1, n (%) [2, 8]: 1 (10.0) n (%)
Skin exfoliation, Grade 2, n (%) [2, 8]: 0 n (%)
Skin exfoliation, Grade 3, n (%) [2, 8]: 1 (10.0) n (%)
Skin exfoliation, Total, n (%) [2, 8]: 2 (20.0) n (%)
Skin fissures, Grade 1, n (%) [2, 8]: 2 (20.0) n (%)
Skin fissures, Grade 2, n (%) [2, 8]: 1 (10.0) n (%)
Skin fissures, Grade 3, n (%) [2, 8]: 0 n (%)
Skin fissures, Total, n (%) [2, 8]: 3 (30.0) n (%)
Stomatitis, Grade 1, n (%) [2, 8]: 1 (10.0) n (%)
Stomatitis, Grade 2, n (%) [2, 8]: 1 (10.0) n (%)
Stomatitis, Grade 3, n (%) [2, 8]: 1 (10.0) n (%)
Stomatitis, Total, n (%) [2, 8]: 3 (30.0) n (%)
Vomiting, Grade 1, n (%) [2, 8]: 2 (20.0) n (%)
Vomiting, Grade 2, n (%) [2, 8]: 1 (10.0) n (%)
Vomiting, Grade 3, n (%) [2, 8]: 0 n (%)
Vomiting, Total, n (%) [2, 8]: 3 (30.0) n (%)
total AEs ([2]; all 121 patients): 1,416 AEs
AEs considered to be related to study drug ([2]; all schedules): 709 AEs
patients experiencing AEs related to study drug ([2]; all schedules, of 121): 111 patients
AEs considered to be related to study drug ([2]; schedule A): 626 AEs
patients experiencing AEs related to study drug ([2]; schedule A): 102 patients
patients with dose interruptions as a result of treatment-related AEs ([2]; schedule A): 29
AEs considered to be related to study drug ([2]; schedule B): 83 AEs
patients with dose interruptions as a result of treatment-related AEs ([2]; schedule B): 3
levels of pMAPK in skin biopsy [3]: significantly decreased
complete responses ([4]; 110 patients with at least one response evaluation): No complete responses
patients with PR ([4]; four of 110 evaluated patients, all NSCLC): 3.6%
patients with stable disease as best response ([4]; over all treatment cohorts, 110 evaluated): 44 patients
objective response to treatment ([5]; 4 patients with exon 19 deletions and documented T790M): None
Treatment Outcome, PD (patients) [5, 9]: 7
Treatment Outcome, PR (patients) [5, 9]: 2
Treatment Outcome, SD (patients) [5, 9]: 8
Treatment Outcome, PD (patients) [5, 10]: SD:2; PD:2
Treatment Outcome, SD (patients) [5, 10]: SD:2; PD:2
Treatment Outcome, PD (patients) [5, 11]: 2
Treatment Outcome, PR (patients) [5, 11]: 1
Treatment Outcome, SD (patients) [5, 11]: 2
Treatment Outcome, PD (patients) ([5]; EGFR L858R, 4 patients): 1
Treatment Outcome, SD (patients) ([5]; EGFR L858R, 4 patients): 3
Treatment Outcome, PD (patients) ([5]; EGFR mutant, Other, 2 patients): SD: 1; PD:1
Treatment Outcome, SD (patients) ([5]; EGFR mutant, Other, 2 patients): SD: 1; PD:1
Treatment Outcome, IND (patients) [5, 12]: 1
Treatment Outcome, PD (patients) [5, 12]: 2
Treatment Outcome, PR (patients) [5, 12]: 1
Treatment Outcome, SD (patients) [5, 12]: 7
Treatment Outcome, IND (patients) [5, 13]: 1
Treatment Outcome, PD (patients) [5, 13]: 5
Treatment Outcome, SD (patients) [5, 13]: 5
Treatment Outcome, SD (patients) ([5]; HER2 amplified, 2 patients): SD:2
additional patients with stable disease (SD) of ≥6 weeks duration ([5]; NSCLC patients): 28 patients
terminal half-life (t1/2) [6]: 59 to 85 h
